From ChEMBL document CHEMBL1157617, “A new class of naphthalimide-based antitumor agents that inhibit topoisomerase II and induce lysosomal membrane permeabilization and apoptosis” (J Med Chem, 2010)
pIC50: −log10 of the molar value. Calls of active or inactive are those of the source. The calls are words filed in the database; no cut-off is given here.

Assays:
[1] = system: Nucleic Acid; assay: Induction of conformational changes in Escherichia coli pBR322 DNA assessed as DNA relaxation at 100 uM after 2 hrs by gel electrophoresis; assay type: nucleic-acid assay
In short: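 pBR322 plasmid (200 ng) was incubated with compound at 100 μM in Tris-HCl pH 7.4 for 2 h at 37 °C. Samples ran on 1% agarose and were stained with ethidium bromide; supercoiled versus relaxed forms were judged from gel migration.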

[2] = system: HeLa; assay: Induction of lysosomal membrane permeabilization in human HeLa cells assessed as acridine orange red fluorescence at 8 uM after 24 hrs by flow cytometry; assay type: functional
In short: (§1)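 Each compound was tested at three concentrations on HeLa cells for 24 h. Adherent and floating cells were pooled and stained with 20 μg/mL acridine orange for 2 min at room temperature. Lysosomal rupture was scored by flow cytometry as percentage of cells with AO red fluorescence.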

[3] = target: DNA topoisomerase 2-alpha (Homo sapiens) (UniProt P11388); assay: Inhibition of DNA topoisomerase 2-mediated kDNA decatenation at 100 uM
Chain of DNA topoisomerase 2-alpha (Homo sapiens) (P11388 whole entry): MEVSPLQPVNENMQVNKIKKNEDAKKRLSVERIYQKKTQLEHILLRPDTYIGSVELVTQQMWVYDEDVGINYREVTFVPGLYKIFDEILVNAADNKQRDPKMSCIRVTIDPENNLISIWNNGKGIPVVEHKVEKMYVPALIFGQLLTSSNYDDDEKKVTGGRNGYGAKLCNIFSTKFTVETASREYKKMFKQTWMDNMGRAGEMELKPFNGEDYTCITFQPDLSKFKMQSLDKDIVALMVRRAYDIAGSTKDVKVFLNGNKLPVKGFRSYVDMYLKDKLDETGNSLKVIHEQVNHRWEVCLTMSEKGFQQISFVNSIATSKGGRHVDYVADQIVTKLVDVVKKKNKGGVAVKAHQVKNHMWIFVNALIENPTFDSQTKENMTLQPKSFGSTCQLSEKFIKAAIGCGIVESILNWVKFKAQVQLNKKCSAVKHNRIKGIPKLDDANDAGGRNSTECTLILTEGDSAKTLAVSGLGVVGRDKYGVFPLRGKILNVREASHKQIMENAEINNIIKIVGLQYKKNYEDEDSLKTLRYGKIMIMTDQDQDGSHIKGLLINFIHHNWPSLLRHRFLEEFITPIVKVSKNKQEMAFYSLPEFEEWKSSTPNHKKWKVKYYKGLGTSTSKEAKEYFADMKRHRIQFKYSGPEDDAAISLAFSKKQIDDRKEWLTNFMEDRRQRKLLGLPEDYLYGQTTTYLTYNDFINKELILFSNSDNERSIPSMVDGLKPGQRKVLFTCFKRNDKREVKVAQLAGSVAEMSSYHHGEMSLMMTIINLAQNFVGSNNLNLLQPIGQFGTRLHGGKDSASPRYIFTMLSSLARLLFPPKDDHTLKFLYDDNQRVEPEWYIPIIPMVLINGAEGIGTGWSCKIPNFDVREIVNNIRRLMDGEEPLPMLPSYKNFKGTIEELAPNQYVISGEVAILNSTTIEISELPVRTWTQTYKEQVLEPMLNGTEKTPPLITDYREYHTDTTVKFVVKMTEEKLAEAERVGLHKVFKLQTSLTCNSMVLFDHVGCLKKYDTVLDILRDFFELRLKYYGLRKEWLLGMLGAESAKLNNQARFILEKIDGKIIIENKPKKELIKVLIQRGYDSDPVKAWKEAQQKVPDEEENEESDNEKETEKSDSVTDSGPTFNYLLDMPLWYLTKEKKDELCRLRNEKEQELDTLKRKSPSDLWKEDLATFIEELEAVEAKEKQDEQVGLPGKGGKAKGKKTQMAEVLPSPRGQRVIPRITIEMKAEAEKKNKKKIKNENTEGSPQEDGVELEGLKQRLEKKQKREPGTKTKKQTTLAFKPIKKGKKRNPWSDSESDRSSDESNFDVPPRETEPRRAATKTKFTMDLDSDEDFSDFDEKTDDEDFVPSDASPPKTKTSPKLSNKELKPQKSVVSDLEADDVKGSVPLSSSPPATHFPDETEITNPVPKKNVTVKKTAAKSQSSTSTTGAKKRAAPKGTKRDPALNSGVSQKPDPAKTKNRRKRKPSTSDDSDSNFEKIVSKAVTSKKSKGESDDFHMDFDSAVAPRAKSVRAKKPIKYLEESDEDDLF
In short: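 Cell-free topo II decatenation: 0.2 μg kDNA was incubated with HeLa-cell topo II extract and compound at 100 μM. The cleavage buffer contained 50 mM Tris-HCl pH 8.0, 120 mM KCl, 10 mM MgCl2, 1 mM ATP and 0.5 mM DTT. Reactions ran 15 min at 37 °C and were stopped with SDS. Products were resolved on 1% agarose and stained with ethidium bromide.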

[4] = system: MKN-45; assay: Cytotoxicity against human MKN45 cells after 24 hrs by MTT assay; settings: MKN-45, 24 h
[5] = system: Calf thymus DNA; assay: Binding affinity to calf thymus DNA assessed as circular dichroism by CD spectroscopy; assay type: nucleic-acid assay; settings: Bos taurus
In short: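 CT DNA (100 μM) with drug (20 μM) in 20 mM Tris-HCl pH 7.4. DNA concentration set by UV absorbance, A260/A280 above 1.8. CD spectrum recorded 200-400 nm in a 1 cm cell after shaking, thermal equilibration and buffer subtraction. Analysed over 230-300 nm.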

[6] = system: HeLa; assay: Induction of apoptosis in human HeLa cells assessed as late apoptotic cells at IC50 concentration after 24 hrs using annexin V/propidium iodide staining by flow cytometry; assay type: functional
In short: (§2)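 HeLa cells, seeded at 1 × 10^6 per well, were treated for 24 h at a fixed concentration set per compound. Cells were washed in cold PBS and resuspended in binding buffer. Staining was annexin V-FITC at 4 °C in the dark for 15 min, then PI for 5 min. Quadrants were read by flow cytometry: live, early apoptotic, late apoptotic, damaged. Run three times.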

[7] = Cytotoxicity against human LS 174T cells after 24 hrs by MTT assay; settings: LS174T
[8] = system: HeLa; assay: Induction of lysosomal membrane permeabilization in human HeLa cells assessed as acridine orange red fluorescence at 11 uM after 24 hrs by flow cytometry; assay type: functional; in short: as §1
[9] = system: HeLa; assay: Induction of apoptosis in human HeLa cells assessed as viable cells at IC50 concentration after 24 hrs using annexin V/propidium iodide staining by flow cytometry; assay type: functional; in short: as §2
[10] = system: HeLa; assay: Induction of lysosomal membrane permeabilization in human HeLa cells assessed as acridine orange red fluorescence at 5 uM after 24 hrs by flow cytometry; assay type: functional; in short: as §1
[11] = system: HeLa; assay: Induction of apoptosis in human HeLa cells assessed as damaged cells at IC50 concentration after 24 hrs using annexin V/propidium iodide staining by flow cytometry; assay type: functional; in short: as §2
[12] = system: HeLa; assay: Induction of cytochrome c release into cytosol in human HeLa cells at IC50 concentration after 24 hrs by FITC/Hoechst soluble immunocytochemical staining; assay type: functional, cell-based
In short: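 HeLa cells were treated 24 h at compound-specific concentrations, then fixed in 10% formaldehyde, permeabilized in 90% methanol and blocked with milk. Staining was rabbit anti-cytochrome c (1:500) then FITC goat anti-rabbit IgG (1:100), 1 h each at room temperature, with 2 μg/mL Hoechst 33258 as counterstain. Cytosolic green signal was imaged by confocal microscopy.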

[13] = system: MCF7; assay: Cytotoxicity against human MCF7 cells after 24 hrs by MTT assay; settings: MCF7, 24 h
[14] = system: HL-60; assay: Cytotoxicity against human HL60 cells after 72 hrs by MTT assay; assay type: functional, cell-based; settings: HL-60, 24 h, in the assay text read “after 24 hrs” for “after 72 hrs”
In short: (§3)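 MTT viability assay on HeLa, HL-60, MCF-7, MKN45 and LS174 cells. MTT (500 μg/mL) was added for 4 h at 37 °C and formazan dissolved in DMSO; A570 was read. IC50 came from linear regression; experiments were done in triplicate.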

[15] = system: HeLa; assay: Cytotoxicity against human HeLa cells after 24 hrs by MTT assay
[16] = system: MCF7; assay: Cytotoxicity against human MCF7 cells after 72 hrs by MTT assay; assay type: functional, cell-based; settings: MCF7, 24 h, in the assay text read “after 24 hrs” for “after 72 hrs”; in short: as §3
[17] = system: HeLa; assay: Induction of apoptosis in human HeLa cells assessed as early apoptotic cells at IC50 concentration after 24 hrs using annexin V/propidium iodide staining by flow cytometry; assay type: functional; in short: as §2
[18] = system: HeLa; assay: Induction of lysosomal membrane permeabilization in human HeLa cells assessed as acridine orange red fluorescence at 4 uM after 24 hrs by flow cytometry; assay type: functional; in short: as §1
[19] = system: HeLa; assay: Induction of lysosomal membrane permeabilization in human HeLa cells assessed as acridine orange red fluorescence at 6 uM after 24 hrs by flow cytometry; assay type: functional; in short: as §1
[20] = system: HeLa; assay: Induction of lysosomal membrane permeabilization in human HeLa cells assessed as acridine orange red fluorescence at 2 uM after 24 hrs by flow cytometry; assay type: functional; in short: as §1
[21] = system: HeLa; assay: Induction of lysosomal membrane permeabilization in human HeLa cells assessed as acridine orange red fluorescence at 10 uM after 24 hrs by flow cytometry; assay type: functional; in short: as §1
[22] = system: HeLa; assay: Induction of lysosomal membrane permeabilization in human HeLa cells assessed as acridine orange red fluorescence at 7 uM after 24 hrs by flow cytometry; assay type: functional; in short: as §1
[23] = system: HeLa; assay: Induction of lysosomal membrane permeabilization in human HeLa cells assessed as acridine orange red fluorescence at 20 uM after 24 hrs by flow cytometry; assay type: functional; in short: as §1
[24] = system: HeLa; assay: Induction of lysosomal membrane permeabilization in human HeLa cells assessed as acridine orange red fluorescence at 14 uM after 24 hrs by flow cytometry; assay type: functional; in short: as §1
[25] = system: HeLa; assay: Induction of lysosomal membrane permeabilization in human HeLa cells assessed as acridine orange red fluorescence at 17 uM after 24 hrs by flow cytometry; assay type: functional; in short: as §1
[26] = system: HeLa; assay: Induction of lysosomal membrane permeabilization in human HeLa cells assessed as acridine orange red fluorescence at 3 uM after 24 hrs by flow cytometry; assay type: functional; in short: as §1
[27] = system: HeLa; assay: Induction of lysosomal membrane permeabilization in human HeLa cells assessed as acridine orange red fluorescence at 1 uM after 24 hrs by flow cytometry; assay type: functional; in short: as §1
[28] = system: Calf thymus DNA; assay: Binding affinity to calf thymus DNA by fluorescent spectra analysis; assay type: nucleic-acid assay; settings: Bos taurus
In short: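 Compounds at 10, 20, 30 and 50 μM in 20 mM Tris-HCl pH 7.4, with or without 100 μM CT DNA (no-DNA samples as control). Incubated 1 day in the dark at 25 °C. Fluorescence wavelength and intensity read at 25 °C. Scatchard binding constant calculated.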

[29] = system: HeLa; assay: Induction of lysosomal membrane permeabilization in human HeLa cells assessed as acridine orange red fluorescence at 15 uM after 24 hrs by flow cytometry; assay type: functional; in short: as §1
[30] = in the assay text read “late apoptotic cells” for “damaged cells”

| Compound | Activity [1] | Activity [3] | Activity [5] | pIC50 [4] | pIC50 [7] | Activity [12] | pIC50 [14] | pIC50 [15] | pIC50 [16] | Activity [17] | Activity [18] | Activity [11, 30] | other results |
| --- | --- | --- | --- | --- | --- | --- | --- | --- | --- | --- | --- | --- | --- |
| CCCCCCCCNc1ccc2c3c(cccc13)C(=O)N(CCCN(C)C)C2=O |  |  |  | 4.76 | 5.23 |  | 5.26 | 5.07 | 5.29 |  |  |  |  |
| CNc1ccc2c3c(cccc13)C(=O)N(CCCN(C)C)C2=O |  |  |  | < 4.30 | 4.50 |  | 4.67 | 4.63 | 5.02 |  |  |  |  |
| CCCCCCCCCCCCN1C(=O)c2cccc3c(NCCN4CCN(C)CC4)ccc(c23)C1=O | inactive | Active | inactive | 5.03 | 4.90 | Active | 5.15 | 5.26 | 5.55 | 86.98% | 95.81% | 12.75% | Activity [19]: 92.83%; Activity [20]: 97.39% |
| CCCCCCCCCCCCN1C(=O)c2cccc3c(NCCN(C)C)ccc(c23)C1=O |  |  |  | 5.04 | 4.89 |  | 5.27 | 5.04 | 5.45 |  |  |  |  |
| CCCCCCCCCCCCN1C(=O)c2cccc3c(NCCCCCCCC)ccc(c23)C1=O |  |  |  | < 4.30 | < 4.30 |  | < 4.30 | 4.33 | < 4.30 |  |  |  |  |
| CCCCCCCCCCCCNc1ccc2c3c(cccc13)C(=O)N(CCCN1CCN(C)CC1)C2=O | inactive | Active | inactive | 5.07 | 5.13 | Active | 5.53 | 5.54 | 5.61 | 84.84% |  | 14.96% | Activity [26]: 95.2%; Activity [27]: 96.01%; Activity [10]: 59.82% |
| CN(C)CCN1C(=O)c2cccc3cc(N)cc(c23)C1=O [AMONAFIDE] |  | Active |  | < 4.30 | 4.69 |  |  | 4.97 |  |  |  |  | Activity [21]: 10%; Kb [28]: 14300 M⁻¹; Activity [10]: 112%; Activity [29]: 77.27% |

More lines, main results first:

| Activity [1] | Activity [3] | Activity [5] | Compound | pIC50 [4] | pIC50 [7] | Activity [12] | pIC50 [14] | pIC50 [15] | pIC50 [16] | Activity [17] | Activity [18] | Activity [11, 30] | other results |
| --- | --- | --- | --- | --- | --- | --- | --- | --- | --- | --- | --- | --- | --- |
| inactive | Active | inactive | CCCCCCCCNc1ccc2c3c(cccc13)C(=O)N(CCCN1CCN(C)CC1)C2=O | 4.65 | 4.74 | Active | 5.24 | 5.09 |  |  |  |  | Activity [2]: 91.86%; Activity [6]: 96.7%; Activity [8]: 83.18%; Activity [9]: 3.28%; Activity [10]: 89.48%; Activity [11]: 96.66%; pIC50 [13]: 5.24 |
| inactive | Active | inactive | CCCCCCCCN1C(=O)c2cccc3c(NCCN4CCN(C)CC4)ccc(c23)C1=O | 4.76 | 4.75 | Active | 4.92 | 5.10 | 5.08 |  | 93.04% | 53.82% | Activity [21]: 89.89%; Activity [22]: 88.55% |
| Active | Active |  | COc1cccc2c1C(=O)c1c(O)c3c(c(O)c1C2=O)C[C@@](O)(C(=O)CO)C[C@@H]3O[C@H]1C[C@H](N)[C@H](O)[C@H](C)O1 |  |  |  |  |  |  |  |  |  |  |
| inactive | Active | inactive | CCCCCCCCCCCCNc1ccc2c3c(cccc13)C(=O)N(CCCNCCN(C)C)C2=O | 4.81 | 5.03 | Active | 5.39 | 5.33 | 5.59 |  | 82.37% | 98.89% | Activity [6]: 98.89%; Activity [9]: 1.05%; Activity [19]: 44.64%; Activity [20]: 85.49% |
| inactive | Active | inactive | CCCCCCCCNc1ccc2c3c(cccc13)C(=O)N(CCCNCCN(C)C)C2=O | 4.83 | 5.04 | Active | 5.57 | 5.39 | 5.62 | 74.25% | 84.5% |  | Activity [9]: 25.7%; Activity [19]: 32.89%; Activity [20]: 83.13% |
| inactive | Active | inactive | CCCCCCCCCCCCN1C(=O)c2cccc3c(NCCNCCN(C)C)ccc(c23)C1=O | 4.93 | 4.73 | Active | 5.18 | 4.77 | 5.34 | 79.21% |  | 20.72% | Activity [23]: 88.49%; Activity [24]: 94.85%; Activity [25]: 93.5% |
| inactive | Active | inactive | CCCCCCCCN1C(=O)c2cccc3c(NCCNCCN(C)C)ccc(c23)C1=O | 5.03 | 5.03 | Active | 5.29 | 5.35 | 5.42 | 90.07% | 90.98% | 9.82% | Activity [28]: inactive; Activity [19]: 85.74%; Activity [20]: 92.29% |
